From ChEMBL document CHEMBL3808301, “Bioactive Iridoid Glycosides from the Whole Plants of Rehmannia chingii” (J Nat Prod, 2016)

Experiments:
[1] = system: A549; assay: Cytotoxicity against human A549 cells by MTT assay; assay type: functional, cell-based
[2] = Cytotoxicity against human Bel7402 cells by MTT assay; assay type: functional, cell-based; conditions: Bel-7402
[3] = Cytotoxicity against human BGC823 cells by MTT assay; assay type: functional, cell-based; conditions: BGC-823
[4] = system: HT-29; assay: Cytotoxicity against human HT-29 cells by MTT assay; assay type: functional, cell-based
[5] = system: A2780; assay: Cytotoxicity against human A2780 cells by MTT assay; assay type: functional, cell-based
[6] = system: HepG2; assay: Hepatoprotective activity against APAP-induced toxicity in human HepG2 cells assessed as cell survival rate at 10 uM incubated for 48 hrs by MTT assay; assay type: functional; conditions: HepG2, 48 h, read-out: Survival
In short: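 HepG2 cells grown in DMEM with 10% fetal calf serum and penicillin/streptomycin at 37 °C, 5% CO2, then seeded and incubated overnight. Test sample (10 μM) added together with APAP (final 8 mM) for 48 h. MTT at 0.5 mg/mL for 4 h, formazan dissolved in DMSO, absorbance read at 570 nm. Survival given as % of normal cells; bicyclol (10 μM) positive control; n = 3.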

[7] = system: BV-2; assay: Inhibition of LPS-induced NO production in mouse BV2 cells assessed as reduction in nitrite level pretreated for 24 hrs before LPS treatment for additional 24 hrs by Griess reaction method; assay type: functional, cell-based
In short: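 BV2 microglia plated and preincubated 24 h, then exposed to LPS 0.3 μg/mL for a further 24 h. Nitrite in the culture supernatant measured by Griess reaction at OD 550 nm against a NaNO2 standard. Curcumin served as positive control. IC50 given as mean ± SD of three independent experiments.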

[8] = Cytotoxicity against mouse BV2 cells assessed as cell viability by MTT assay; assay type: cell-based, BV-2; conditions: read-out: Activity
In short: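 Murine microglial BV2 cells under the LPS-activation conditions of the NO assay. Viability read by MTT and expressed as a percentage of the LPS-only treatment group. Means ± SD from three independent experiments.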

| IC50 [7] | SMILES | IC50 [1] | IC50 [2] | IC50 [3] | IC50 [4] | IC50 [5] | viability at 10 µM [6] | viability [8] |
| --- | --- | --- | --- | --- | --- | --- | --- | --- |
|  | COc1cc(/C=C/C(=O)O[C@H]2[C@@H]3C=CO[C@@H](O[C@@H]4O[C@H](CO)[C@@H](O)[C@H](O)[C@H]4O)[C@@H]3[C@@]3(CO)O[C@@H]23)ccc1O | > 10 µM | > 10 µM | > 10 µM | > 10 µM | > 10 µM |  |  |
|  | CC(/C=C/[C@@]1(O)C(C)(C)CCC[C@@]1(C)O[C@@H]1O[C@H](C)[C@@H](O)[C@H](O)[C@H]1O)=C\C(=O)O[C@@H]1C[C@](C)(O)[C@H]2[C@H](O[C@@H]3O[C@H](CO)[C@@H](O)[C@H](O)[C@H]3O)OC=C[C@H]21 | > 10 µM | > 10 µM | > 10 µM | > 10 µM | > 10 µM |  |  |
|  | C[C@H]1[C@H]2[C@H](O[C@@H]3O[C@H](COC(=O)/C=C/c4ccccc4)[C@@H](O)[C@H](O)[C@H]3O)OC=C(C(=O)O)[C@H]2C[C@@H]1O | > 10 µM | > 10 µM | > 10 µM | > 10 µM | > 10 µM | 65.9% |  |
|  | C[C@@]1(O)[C@@H]2C(=C[C@H]1O[C@@H]1O[C@H](C(=O)O)[C@@H](O)[C@H](O)[C@H]1O)C=CO[C@H]2O[C@@H]1O[C@H](CO)[C@@H](O)[C@H](O)[C@H]1O | > 10 µM | > 10 µM | > 10 µM | > 10 µM | > 10 µM |  |  |
|  | OC[C@H]1O[C@@H](O[C@@H]2OC=C[C@H]3[C@H](O[C@@H]4O[C@H](CO)[C@@H](O)[C@H](O)[C@H]4O)[C@@H]4O[C@]4(CO)[C@@H]23)[C@H](O)[C@@H](O)[C@@H]1O | > 10 µM | > 10 µM | > 10 µM | > 10 µM | > 10 µM |  |  |
|  | C[C@]1(O)C[C@@H](O)[C@@H]2C=CO[C@@H](O[C@@H]3O[C@H](CO)[C@@H](O)[C@H](O[C@@H]4C[C@@H]5[C@H]([C@H](O[C@@H]6O[C@H](CO)[C@@H](O)[C@H](O)[C@H]6O)O4)[C@@](C)(O)C[C@H]5O)[C@H]3O)[C@@H]21 | > 10 µM | > 10 µM | > 10 µM | > 10 µM | > 10 µM |  |  |
|  | C[C@]1(O)CCC2=CCO[C@@H](O[C@@H]3O[C@H](CO)[C@@H](O)[C@H](O)[C@H]3O)[C@@H]21 | > 10 µM | > 10 µM | > 10 µM | > 10 µM | > 10 µM |  |  |
|  | C[C@]1(O)[C@H](O)C=C2C=CO[C@@H](O[C@@H]3O[C@H](CO)[C@@H](O)[C@H](O)[C@H]3O)[C@@H]21 | > 10 µM | > 10 µM | > 10 µM | > 10 µM | > 10 µM |  |  |
|  | OC[C@H]1O[C@H](OC[C@H]2O[C@@H](O[C@@H]3OC=C[C@H]4[C@H](O)[C@@H]5O[C@]5(CO)[C@@H]34)[C@H](O)[C@@H](O)[C@@H]2O)[C@H](O)[C@@H](O)[C@H]1O | > 10 µM | > 10 µM | > 10 µM | > 10 µM | > 10 µM |  |  |
|  | OCC1=C[C@@H](O)[C@]2(O[C@@H]3O[C@H](CO)[C@@H](O)[C@H](O)[C@H]3O)C=CO[C@@H](O[C@@H]3O[C@H](CO)[C@@H](O)[C@H](O)[C@H]3O)[C@H]12 | > 10 µM | > 10 µM | > 10 µM | > 10 µM | > 10 µM |  |  |
|  | C[C@]1(O)C=CC2=CCO[C@@H](O[C@@H]3O[C@H](CO)[C@@H](O)[C@H](O)[C@H]3O)[C@@H]21 | > 10 µM | > 10 µM | > 10 µM | > 10 µM | > 10 µM |  |  |
|  | C[C@]1(O)C[C@@H](O)[C@@H]2C=CO[C@@H](O[C@@H]3O[C@H](CO)[C@@H](O)[C@H](O)[C@H]3O)[C@@H]21 | > 10 µM | > 10 µM | > 10 µM | > 10 µM | > 10 µM | 69.9% |  |
| 2.5 µM | CC(/C=C/[C@@]1(O)C(C)(C)CCC[C@@]1(C)O)=C\C(=O)O[C@H]1[C@H](O[C@@H]2OC=C[C@H]3[C@H](O)[C@@H]4O[C@]4(CO)[C@@H]23)O[C@H](CO)[C@@H](O)[C@@H]1O | > 10 µM | > 10 µM | > 10 µM | > 10 µM | > 10 µM |  | 91.7% |
|  | C[C@]1(O)C[C@@H](O[C@@H]2O[C@H](CO)[C@@H](O)[C@H](O)[C@H]2O)[C@@H]2C=CO[C@@H](O[C@@H]3O[C@H](CO)[C@@H](O)[C@H](O)[C@H]3O)[C@@H]21 | > 10 µM | > 10 µM | > 10 µM | > 10 µM | > 10 µM |  |  |
|  | OCC1=C[C@@H](O)[C@]2(O[C@@H]3O[C@H](CO)[C@@H](O)[C@H](O)[C@H]3O[C@H]3O[C@@H](CO)[C@H](O)[C@@H](O)[C@@H]3O)C=CO[C@@H](O[C@@H]3O[C@H](CO)[C@@H](O)[C@H](O)[C@H]3O)[C@H]12 | > 10 µM | > 10 µM | > 10 µM | > 10 µM | > 10 µM |  |  |
|  | OCC1=C[C@@H](O)[C@]2(O[C@@H]3O[C@H](CO)[C@@H](O)[C@H](O)[C@H]3O[C@H]3O[C@@H](CO)[C@H](O)[C@@H](O)[C@@H]3O[C@@H]3O[C@H](CO)[C@@H](O)[C@H](O)[C@H]3O)C=CO[C@@H](O[C@@H]3O[C@H](CO)[C@@H](O)[C@H](O)[C@H]3O)[C@H]12 | > 10 µM | > 10 µM | > 10 µM | > 10 µM | > 10 µM | 64% |  |
|  | C[C@]1(O)C[C@@H](O)[C@@H]2C[C@H](O[C@H]3C[C@@](C)(O)[C@@H]4[C@@H](O[C@H]5O[C@@H](CO)[C@H](O)[C@@H](O)[C@@H]5O)OC=C[C@@H]43)O[C@@H](O[C@H]3O[C@@H](CO)[C@H](O)[C@@H](O)[C@@H]3O)[C@@H]21 | > 10 µM | > 10 µM | > 10 µM | > 10 µM | > 10 µM |  |  |
|  | C[C@]1(O)C[C@@H](O)[C@@H]2C[C@@H](O[C@H]3C[C@@](C)(O)[C@@H]4[C@@H](O[C@H]5O[C@@H](CO)[C@H](O)[C@@H](O)[C@@H]5O)OC=C[C@@H]43)O[C@@H](O[C@H]3O[C@@H](CO)[C@H](O)[C@@H](O)[C@@H]3O)[C@@H]21 | > 10 µM | > 10 µM | > 10 µM | > 10 µM | > 10 µM |  |  |
|  | C[C@]1(O)C[C@@H](O)[C@]2(O)C=CO[C@@H](O[C@@H]3O[C@H](CO)[C@@H](O)[C@H](O)[C@H]3O)[C@@H]21 | > 10 µM | > 10 µM | > 10 µM | > 10 µM | > 10 µM |  |  |
|  | OCC1=C[C@@H](O)[C@@H]2C=CO[C@@H](O[C@@H]3O[C@H](CO)[C@@H](O)[C@H](O)[C@H]3O)[C@H]12 [AUCUBIN] | > 10 µM | > 10 µM | > 10 µM | > 10 µM | > 10 µM |  |  |
|  | COC(=O)c1cc(OC)c2c(c1-c1c(CO)cc(OC)c3c1OCO3)OCO2 [BICYCLOL] |  |  |  |  |  | 66.5% |  |
|  | O=C(O[C@H]1[C@@H]2C=CO[C@@H](O[C@@H]3O[C@H](CO)[C@@H](O)[C@H](O)[C@H]3O)[C@@H]2[C@@]2(CO)O[C@@H]12)c1ccc(O)cc1 [CATALPOSIDE] | > 10 µM | > 10 µM | > 10 µM | > 10 µM | > 10 µM |  |  |
| 0.52 µM | COc1cc(/C=C/C(=O)CC(=O)/C=C/c2ccc(O)c(OC)c2)ccc1O [CURCUMIN] |  |  |  |  |  |  | 93.4% |
|  | CC(/C=C/[C@@]1(O)C(C)(C)CCC[C@@]1(C)O)=C\C(=O)O[C@@H]1C[C@](C)(O)[C@H]2[C@H](O[C@@H]3O[C@H](CO)[C@@H](O)[C@H](O)[C@H]3O)OC=C[C@H]21 [REHMAGLUTOSIDE F] | > 10 µM | > 10 µM | > 10 µM | > 10 µM | > 10 µM | 63.4% |  |

| SMILES | IC50 [7] | IC50 [1] | IC50 [2] | IC50 [3] | IC50 [4] | IC50 [5] | viability at 10 µM [6] | viability [8] |
| --- | --- | --- | --- | --- | --- | --- | --- | --- |
| OC[C@H]1O[C@@H](O[C@@H]2OC=C[C@H]3[C@H](O)[C@@H]4O[C@]4(CO)[C@@H]23)[C@H](O)[C@@H](O)[C@@H]1O [CATALPOL] | 7.3 µM | > 10 µM | > 10 µM | > 10 µM | > 10 µM | > 10 µM | 69.1% | 86.1% |
